Calls of active or inactive are those of the source. The rule behind the calls is not given here.
Columns and labels:
[1] = molecular target: Replicase polyprotein 1ab (Severe acute respiratory syndrome-related coronavirus, UniProt P0C6X7); assay: Inhibition of SARS Coronavirus 3C-like protease expressed in Escherichia coli
[2] = Inhibition of Transmissible gastroenteritis virus TFI recombinant GST-tagged 3C-like protease expressed in Escherichia coli BL21 (DE3)
In short: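 The TGEV strain TFI 3CLpro was expressed in E. coli BL21(DE3) as a GST fusion, purified on glutathione resin, and had the tag cleaved with PreScission protease. IC50 came from at least eight concentrations.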

[3] = test system: Transmissible gastroenteritis virus; assay: Antiviral activity against Transmissible gastroenteritis virus TFI infected in swine testicle cells assessed as inhibition of S and N protein expression treated 2 hrs before infection measured after 6 hrs post infection by indirect immunofluorescent assay; type: functional, organism-based; conditions: Alphacoronavirus 1, TFI
In short: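 ST cells, with or without a 2-h compound pretreatment, infected with TGEV at MOI 10. At 6 h they were fixed in 80% acetone and stained with mAbs to S and N protein, then FITC anti-mouse Ig for 60 min at room temperature. Fluorescence was read at ex 485/em 535 nm. Eight concentrations were tested, and EC50 was taken from dose-response curves.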

[4] = Cytotoxicity against swine testicle cells after 18 hrs; type: cell-based, Sus scrofa; conditions: pig
In short: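 ST cells in MEM with 10% fetal bovine serum were exposed to eight concentrations of compound for 18 h. GI50 was derived from the dose-response curves.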

[5] = test system: Transmissible gastroenteritis virus; assay: Antiviral activity against Transmissible gastroenteritis virus TFI infected in swine testicle cells assessed as protection against virus-induced caspase 3 activation at 5 uM after 14 hrs post infection; type: functional, organism-based
In short: (§1)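 TGEV-infected ST cells were treated with compound at 5 µM, and caspase activation was examined at 14 and 18 hpi. Lysates with equal total protein were run on SDS-PAGE and transferred to nitrocellulose. Blots were probed with anti-caspase-3 (β-actin antibody also used) and detected by enhanced chemiluminescence.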

[6] = test system: Transmissible gastroenteritis virus; assay: Antiviral activity against Transmissible gastroenteritis virus TFI infected in swine testicle cells assessed as protection against virus-induced caspase 3 activation at 5 uM after 18 hrs post infection; type: functional, organism-based; in short: as §1
[7] = test system: Transmissible gastroenteritis virus; assay: Antiviral activity against Transmissible gastroenteritis virus TFI infected in swine testicle cells assessed as protection against virus-induced cytopathic effect at 5 uM after 18 hrs post infection; type: functional, organism-based
In short: (§2)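 ST cell monolayers were inoculated with TGEV at MOI 5 and kept at 37°C under 5% CO2. Treatments were 5 µM compound, caspase inhibitor ZVAD-fmk at 100 µM as positive control, or 1% DMSO vehicle. At 18–24 hpi CPE was scored by microscopy as cell rounding, enlargement, syncytia and detachment. Two independent experiments were run.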

[8] = test system: Transmissible gastroenteritis virus; assay: Antiviral activity against Transmissible gastroenteritis virus TFI infected in swine testicle cells assessed as protection against virus-induced cytopathic effect at 100 uM after 18 hrs post infection; type: functional, organism-based; in short: as §2
[9] = test system: Transmissible gastroenteritis virus; assay: Antiviral activity against Transmissible gastroenteritis virus TFI infected in swine testicle cells assessed as protection against virus-induced cytopathic effect at 5 uM after 24 hrs post infection; type: functional, organism-based; in short: as §2
[10] = test system: Transmissible gastroenteritis virus; assay: Antiviral activity against Transmissible gastroenteritis virus TFI infected in swine testicle cells assessed as protection against virus-induced cytopathic effect at 100 uM after 24 hrs post infection; type: functional, organism-based
[11] = test system: Transmissible gastroenteritis virus; assay: Antiviral activity against Transmissible gastroenteritis virus TFI infected in swine testicle cells assessed as reduction of N protein expression after 6 hrs post infection by Western blot analysis; type: functional, organism-based
In short: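 TGEV-infected ST cells were treated with compound at 0.3 to 10 µM. Lysates with equal total protein were separated by SDS-PAGE, transferred to nitrocellulose, probed with anti-TGEV N protein antibody, and detected by enhanced chemiluminescence. Three independent experiments were run.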

[12] = test system: Transmissible gastroenteritis virus; assay: Antiviral activity against Transmissible gastroenteritis virus TFI infected in swine testicle cells assessed as reduction of N protein mRNA level at 1 uM after 6 hrs post infection by RT-PCR; type: functional; design: scale not given: the % may be the effect or the level left
In short: (§3)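 Viral RNA was extracted from lysates of TGEV-infected ST cells for SYBR green real-time RT-PCR, with primers for TGEV N protein or 3CLpro. Cycling was 50°C 2 min and 95°C 10 min, then 40 cycles of 95°C 15 s and 60°C 1 min. Levels were normalized to β-actin by the comparative CT method, with CT measured at least in triplicate.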

[13] = test system: Transmissible gastroenteritis virus; assay: Antiviral activity against Transmissible gastroenteritis virus TFI infected in swine testicle cells assessed as reduction of N protein mRNA level at 5 uM after 6 hrs post infection by RT-PCR; type: functional; design: scale not given: the % may be the effect or the level left; in short: as §3
[14] = test system: Transmissible gastroenteritis virus; assay: Antiviral activity against Transmissible gastroenteritis virus TFI infected in swine testicle cells assessed as reduction of N protein mRNA level at 10 uM after 6 hrs post infection after 6 hrs post infection by RT-PCR; type: functional; design: scale not given: the % may be the effect or the level left; in short: as §3
[15] = test system: Transmissible gastroenteritis virus; assay: Antiviral activity against Transmissible gastroenteritis virus TFI infected in swine testicle cells assessed as reduction of 3CL protease mRNA level at 1 uM after 6 hrs post infection by RT-PCR; type: functional; design: scale not given: the % may be the effect or the level left; in short: as §3
[16] = test system: Transmissible gastroenteritis virus; assay: Antiviral activity against Transmissible gastroenteritis virus TFI infected in swine testicle cells assessed as reduction of 3CL protease mRNA level at 5 uM after 6 hrs post infection by RT-PCR; type: functional; design: scale not given: the % may be the effect or the level left; in short: as §3
[17] = test system: Transmissible gastroenteritis virus; assay: Antiviral activity against Transmissible gastroenteritis virus TFI infected in swine testicle cells assessed as reduction of 3CL protease mRNA level at 10 uM after 6 hrs post infection by RT-PCR; type: functional; design: scale not given: the % may be the effect or the level left; in short: as §3
[18] = test system: Transmissible gastroenteritis virus; assay: Antiviral activity against Transmissible gastroenteritis virus TFI infected in swine testicle cells assessed as reduction of N protein mRNA level after 6 hrs post infection by RT-PCR; type: functional, organism-based; in short: as §3
[19] = test system: Transmissible gastroenteritis virus; assay: Antiviral activity against Transmissible gastroenteritis virus TFI infected in swine testicle cells assessed as reduction of 3CL protease mRNA level after 6 hrs post infection by RT-PCR; type: functional, organism-based; in short: as §3

Structure (SMILES)	IC50 [1] [µM]	IC50 [2] [µM]	EC50 [3] [µM]	GI50 at 18 h [4] [µM]	Activity [5]	Activity [6]	Activity [7]	Activity [8]	Activity [9]	Activity [10]	Activity [11]	Activity [12] [%]	Activity [13] [%]	Activity [14] [%]	Activity [15] [%]	Activity [16] [%]	Activity [17] [%]	Activity [18]	Activity [19]
CCN1/C(=C\C=C\c2sc3ccc(-c4nc5ccccc5s4)cc3[n+]2CC)Sc2ccc(-c3nc4ccccc4s3)cc21	2.5	2.1	> 30	> 50	inactive	inactive													
CCC(=C\c1sc2cc(C)c(C)cc2[n+]1CC)/C=C1/Sc2cc(/C=C/c3ccccc3)ccc2N1CC			1.8		Active	Active	Active	Active	Active	Active									
CCN1C(c2ccccc2)=C(c2ccccc2)S/C1=C/C=C/c1sc2c3ccccc3ccc2[n+]1CC.[Cl-]	3.8	4.9	4.5	18.1	Active	Active	Active	Active	Active	Active	Dose-dependent effect	59.6	3	0.4	39.9	1.2	0.2		
C(/C1=C2Sc3ccccc3N2CC1)=C1\CC[n+]2c1sc1ccccc12	10.5	2.2	> 30	> 50	inactive	inactive													
CCN1/C(=C\C=c2/s/c(=C\c3sc4ccccc4[n+]3CC)n(CC)c2=O)Sc2ccccc21	10	2.2	17.4	> 50	inactive	inactive													
CCN1/C(=C\C(=C/c2sc3ccccc3[n+]2CCCS(=O)(=O)[O-])OC)Sc2ccc(OC)cc21	7.3	3.3	3	13.1	Active	Active	Active	Active	Active	Active									
CCC(=C\c1sc2c3ccccc3ccc2[n+]1CC)/C=C1/Sc2cc(C)c(C)cc2N1CC	5.4	8	2.1	21.3	Active	Active	Active	Active	Active	Active	Dose-dependent effect	2.6	1.3	1.1	1.4	0.5	0.3	Dose-dependent effect	Dose-dependent effect
CCC(/C=C1\Sc2cc(/C=C/c3ccccc3)ccc2N1CC)=C\c1sc2cc(C)c(C)cc2[n+]1CC	6.6			> 50															
CCN1/C(=C\C=C\C2=CC(=C/c3sc4ccccc4[n+]3CC)/CC(C)C2)Sc2ccccc21 (configuration not stated)	2	11.9	6.2	> 50	Active	Active	Active	Active	Active	Active	Dose-dependent effect	13.7	2.1	1.4	20.8	2.3	1.4	Dose-dependent effect	Dose-dependent effect
